Measured values collected from several papers.
Lines come from different studies, so protocols differ.
Target: Receptor-type tyrosine-protein kinase FLT3 (FLT3, Homo sapiens, UniProt P36888)
Sequence (P36888 27-993, as in one of the studies): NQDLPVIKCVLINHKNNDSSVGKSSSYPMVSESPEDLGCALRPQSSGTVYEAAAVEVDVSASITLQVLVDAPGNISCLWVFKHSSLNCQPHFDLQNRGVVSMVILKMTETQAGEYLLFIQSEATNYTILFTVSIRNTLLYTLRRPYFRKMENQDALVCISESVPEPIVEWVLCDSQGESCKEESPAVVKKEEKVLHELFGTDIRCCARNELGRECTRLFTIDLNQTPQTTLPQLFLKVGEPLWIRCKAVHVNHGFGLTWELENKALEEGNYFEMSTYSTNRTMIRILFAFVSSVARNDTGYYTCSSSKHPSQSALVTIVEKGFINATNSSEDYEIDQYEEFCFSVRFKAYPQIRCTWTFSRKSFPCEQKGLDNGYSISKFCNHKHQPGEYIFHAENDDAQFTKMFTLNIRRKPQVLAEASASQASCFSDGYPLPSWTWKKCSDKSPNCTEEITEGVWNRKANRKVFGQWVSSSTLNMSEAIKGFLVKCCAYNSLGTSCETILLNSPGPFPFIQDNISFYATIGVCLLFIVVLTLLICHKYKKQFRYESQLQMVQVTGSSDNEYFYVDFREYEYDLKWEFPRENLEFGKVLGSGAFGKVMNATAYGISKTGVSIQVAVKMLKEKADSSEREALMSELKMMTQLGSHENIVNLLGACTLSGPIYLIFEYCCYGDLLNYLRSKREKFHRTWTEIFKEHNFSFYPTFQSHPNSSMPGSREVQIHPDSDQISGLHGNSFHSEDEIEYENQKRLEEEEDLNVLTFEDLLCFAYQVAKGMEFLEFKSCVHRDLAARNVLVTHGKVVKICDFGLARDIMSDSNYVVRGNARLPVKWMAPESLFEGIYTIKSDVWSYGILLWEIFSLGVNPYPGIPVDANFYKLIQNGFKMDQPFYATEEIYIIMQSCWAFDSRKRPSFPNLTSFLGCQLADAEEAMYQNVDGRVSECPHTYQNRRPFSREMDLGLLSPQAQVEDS

Structure (SMILES) | test | measurement | result
CCCNc1ccnc(Nc2cccc(-c3cccnc3)c2)n1 | enzyme activity, inhibitor | IC50 | < 6 nM
C[C@H](c1ccnc(Nc2nc3ccc(-c4cc(N(C)C)ncn4)cc3[nH]2)c1)N1CCN(C(=O)CC(F)(F)F)CC1 | target engagement in cells, BRET | EC50 | 22000 nM
c1cc(Nc2nccc(NC3CCCCC3)n2)cc(-c2ncco2)c1 | enzyme activity, inhibitor | IC50 | 336 nM
Cc1ccc(C(=O)Nc2ccc(Oc3cc4cnn(C)c4cc3-c3cn[nH]c3)c(F)c2)c(=O)n1-c1ccc(F)cc1 | cell growth or viability, ATP luminescence | IC50 | 7 nM
COc1ccc2c(Oc3ccc4c(C(=O)Nc5ccccc5N)cccc4c3)ccnc2c1 | enzyme activity, inhibitor | IC50 | > 500 nM
CN(C)c1ncnc(-c2ccc3nc(Nc4cc(CN5CCN(C(=O)CC(F)(F)F)CC5)ccn4)[nH]c3c2)c1Cl | target engagement in cells, BRET | EC50 | > 50000 nM
C[C@H](Nc1ccnc(Nc2cccc(-c3cccnc3)c2)n1)C(=O)O | enzyme activity, inhibitor | IC50 | > 23000 nM
CN(C)c1ccc(C=C2C(=O)Nc3ccccc32)cc1 | enzyme activity, inhibitor, radiometric | IC50 | 70 nM
Cc1cc(Nc2cc(CN3CCOCC3)c3nc(C)c(Cc4ccc(Cl)cc4F)n3n2)n[nH]1 | enzyme activity, inhibitor, TR-FRET | IC50 | 4 nM
Cc1cc(Nc2cc3ncccc3c(N[C@@H]3C[C@H]4CC[C@@H](C3)N4CCC#N)n2)n[nH]1 | target engagement in cells, inhibitor, BRET | IC50 | 2000 nM
